# Assay results published in ChEMBL document CHEMBL2010761, “NO-SSRIs: Nitric Oxide Chimera Drugs Incorporating a Selective Serotonin Reuptake Inhibitor” (ACS Med Chem Lett, 2011).
# Calls of active or inactive are those of the source. The rule behind the calls is not given here.
# Legend:
# [1] = biological target: Sodium-dependent serotonin transporter (Homo sapiens) (UniProt P31645); assay: Inhibition of human SERT-mediated serotonin reuptake in HEK293 cells at 100 nM relative to fluoxetine; format: cell-based
# Method in brief: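 HEK-293 cells stably transfected with human SERT cDNA were used to measure serotonin reuptake with test compounds at 100 nM. […] Means ± SEM from three separate experiments.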
# [2] = system: Mus musculus; assay: Antiamnesic activity in scopolamine-induced C57BL/6 mouse assessed as aversive memory measuring increase in latency to enter dark area at 1.54 mg/kg, ip administered 20 mins prior training measured after 48 hrs by step-through passive avoidance task analysis relative to control; format: functional, organism-based; parameters: dose 1.54 mg/kg
# Method in brief: (§1)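 Mice trained 2 h after habituation. Scopolamine 1 mg/kg in saline given ip 30 min before training, test drug in 25% DMSO given ip 20 min before training. Footshock 0.6 mA for 2 s on entering the dark compartment, with the door closing. Latency to enter the dark chamber recorded 48 h after training, drug-free. N = 9–11. Means and SEMs; ANOVA with Tukey post hoc test.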
# [3] = system: Mus musculus; assay: Antiamnesic activity in scopolamine-induced C57BL/6 mouse assessed as aversive memory measuring increase in latency to enter dark area at 1 mg/kg, ip administered 20 mins prior training measured after 48 hrs by step-through passive avoidance task analysis relative to control; format: functional, organism-based; parameters: dose 1 mg/kg; method in brief: as §1
# [4] = system: Rattus norvegicus; assay: Antidepressant activity in Sprague-Dawley rat assessed as decrease in immobility time at 10 mg/kg, ip administered 1, 5 and 24 hrs prior test by forced swimming task analysis relative to control; format: functional, organism-based; parameters: dose 10 mg/kg
# Method in brief: (§2)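 Male Sprague-Dawley rats, 200–250 g, given a 15 min pre-swim in the water tank 24 h before testing. Drug or vehicle given ip at 24, 5 and 1 h before the test. The 5 min test was scored in 60 blocks of 5 s for struggle, swimming and immobility. Means and SEMs; ANOVA with Tukey post hoc test.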
# [5] = system: Rattus norvegicus; assay: Antidepressant activity in Sprague-Dawley rat assessed as increase in swimming time at 10 mg/kg, ip administered 1, 5 and 24 hrs prior test by forced swimming task analysis relative to control; format: functional, organism-based; parameters: dose 10 mg/kg; method in brief: as §2
# [6] = system: Rattus norvegicus; assay: Antidepressant activity in Sprague-Dawley rat assessed as change in struggle time at 10 mg/kg, ip administered 1, 5 and 24 hrs prior test by forced swimming task analysis relative to control; format: functional, organism-based; parameters: dose 10 mg/kg; method in brief: as §2
# [7] = Half life in PBS at pH 7 to 8 assessed as hydrolysis of compound to fluoxetine at 200 uM by HPLC-UV analysis; format: physicochemical
# [8] = Prodrug activation in PBS assessed as production of NO at 500 uM after 30 mins by chemiluminescence assay; details: buffer, 0.5 h
# Method in brief: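 Compound (500 μM) was mixed with glutathione-containing PBS in a sealed vessel. NO in the headspace was measured by chemiluminescence after 30 min.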
# [9] = system: Brain; assay: Prodrug activation in mouse brain assessed as formation of fluoxetine at 15 mg/kg, ip after 120 mins by LC-MS/MS analysis; format: organism-based; parameters: dose 15 mg/kg, route intraperitoneal; details: in vivo, 2 h
# [10] = Prodrug activation in PBS at pH 8 assessed as hydrolysis of compound to fluoxetine at 200 uM by HPLC-UV analysis; details: buffer, pH 8, 200 µM
# [11] = Prodrug activation in PBS at pH 7 to 8 assessed as hydrolysis of compound to fluoxetine at 200 uM after 7 hrs by HPLC-UV analysis; details: buffer, pH 7, 7 h
# [12] = Prodrug activation in PBS at pH 7 assessed as hydrolysis of compound to fluoxetine at 200 uM by HPLC-UV analysis; details: buffer, pH 7, 200 µM
# [13] = system: Brain; assay: Prodrug activation in mouse brain assessed as formation of fluoxetine at 15 mg/kg, ip after 20 mins by LC-MS/MS analysis; format: organism-based; parameters: dose 15 mg/kg, route intraperitoneal; details: in vivo
# [14] = system: Mus musculus; assay: Antiamnesic activity in scopolamine-induced C57BL/6 mouse assessed as aversive memory measuring increase in latency to enter dark area at 2.05 mg/kg, ip administered 20 mins prior training measured after 48 hrs by step-through passive avoidance task analysis relative to control; format: functional, organism-based; parameters: dose 2.05 mg/kg
# Method in brief: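 Mice received scopolamine (1 mg/kg in physiological saline, ip) 30 min before training, and test drug in 25% DMSO ip 20 min before training. Training came 2 h after habituation: the animal was placed in the lit compartment, and entry to the dark side triggered door closure and a 0.6 mA, 2 s footshock. Latency to enter the dark chamber was retested 48 h later with no drug. N = 9–11; means ± SEM; ANOVA with Tukey's post hoc test.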
# [15] = system: Plasma; assay: Prodrug activation in mouse plasma assessed as formation of fluoxetine at 15 mg/kg, ip after 120 mins by LC-MS/MS analysis; format: organism-based; parameters: dose 15 mg/kg, route intraperitoneal; details: in vivo, 2 h
# [16] = system: Rattus norvegicus; assay: Antidepressant activity in Sprague-Dawley rat assessed as decrease in immobility time at 26.5 mg/kg, ip administered 1, 5 and 24 hrs prior test by forced swimming task analysis relative to control; format: functional, organism-based; parameters: dose 26.5 mg/kg
# Method in brief: (§3)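 Drug was given ip at 24, 5 and 1 h before the 5 min test, which was scored in 60 blocks of 5 s for struggle, swimming and immobility durations. Comparison was against vehicle by ANOVA with Tukey's post hoc test; means ± SEM.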
# [17] = Prodrug activation in PBS at pH 7.4 assessed as hydrolysis of compound to fluoxetine at 200 uM by HPLC-UV analysis; details: buffer, pH 7.4, 200 µM
# [18] = system: Rattus norvegicus; assay: Antidepressant activity in Sprague-Dawley rat assessed as increase in swimming time at 26.5 mg/kg, ip administered 1, 5 and 24 hrs prior test by forced swimming task analysis relative to control; format: functional, organism-based; parameters: dose 26.5 mg/kg; method in brief: as §3
# [19] = system: Plasma; assay: Prodrug activation in mouse plasma assessed as formation of fluoxetine at 15 mg/kg, ip after 20 mins by LC-MS/MS analysis; format: organism-based; parameters: dose 15 mg/kg, route intraperitoneal; details: in vivo
# [20] = system: Rattus norvegicus; assay: Antidepressant activity in Sprague-Dawley rat assessed as change in struggle time at 26.5 mg/kg, ip administered 1, 5 and 24 hrs prior test by forced swimming task analysis relative to control; format: functional, organism-based; parameters: dose 26.5 mg/kg; method in brief: as §3
# Sequence of Sodium-dependent serotonin transporter (Homo sapiens) (P31645 whole entry, looked up): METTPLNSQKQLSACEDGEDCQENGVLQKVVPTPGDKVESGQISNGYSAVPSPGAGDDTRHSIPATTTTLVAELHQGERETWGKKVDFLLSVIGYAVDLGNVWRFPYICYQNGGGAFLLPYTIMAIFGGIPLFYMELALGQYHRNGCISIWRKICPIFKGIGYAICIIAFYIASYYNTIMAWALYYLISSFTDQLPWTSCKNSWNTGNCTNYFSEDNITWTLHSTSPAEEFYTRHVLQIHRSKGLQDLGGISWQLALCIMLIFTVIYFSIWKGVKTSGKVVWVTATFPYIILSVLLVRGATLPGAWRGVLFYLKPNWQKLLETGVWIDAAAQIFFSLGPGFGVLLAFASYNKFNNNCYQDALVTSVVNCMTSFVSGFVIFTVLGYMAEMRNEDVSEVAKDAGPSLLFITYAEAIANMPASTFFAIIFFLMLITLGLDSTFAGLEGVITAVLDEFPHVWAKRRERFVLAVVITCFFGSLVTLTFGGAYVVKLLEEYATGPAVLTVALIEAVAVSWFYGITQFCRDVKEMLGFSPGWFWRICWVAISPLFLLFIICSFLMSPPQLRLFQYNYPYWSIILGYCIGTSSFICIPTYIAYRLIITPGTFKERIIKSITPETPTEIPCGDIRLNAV
compound,measurement,setting,value
O=C(SCCO[N+](=O)[O-])N1CC[C@@H](c2ccc(F)cc2)[C@H](COc2ccc3c(c2)OCO3)C1,Efficacy,[1],< 15%
CNCCC(Oc1ccc(C(F)(F)F)cc1)c1ccccc1 (stereo unspecified),Activity,[2],inactive
Cc1ncsc1CCO[N+](=O)[O-],Activity,[3],Active
same,Activity,[4],Active
same,Activity,[5],Active
same,Activity,[6],Active
CN(CCC(Oc1ccc(C(F)(F)F)cc1)c1ccccc1)C(=O)SCCO[N+](=O)[O-] (stereo unspecified),half-life at 200 µM,[7],1.67 h
same,Drug metabolism,[8],8.9 nM
same,Drug metabolism,[9],Active
same,Drug metabolism,[10],Active
same,Drug metabolism,[11],Active
same,Drug metabolism,[12],Active
same,Drug metabolism,[13],Active
same,Activity,[14],Active
same,Drug metabolism,[15],Active
same,Activity,[16],Active
same,Drug metabolism,[17],Active
same,Activity,[18],Active
same,Drug metabolism,[19],Active
same,Activity,[20],Active
same,Efficacy,[1],< 15%
